For assay [1], the target named is C-C chemokine receptor type 5 (Homo sapiens, UniProt P51681). The experiment in a line: Inhibitory concentration for displacement of [125I]-MIP-1 alpha from recombinant human CC chemokine receptor 5 (CCR5) expressed in CHO cell. It is filed as cell-based. The procedure, abridged: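 Competitive binding to CCR5 on CHO cell membranes, read as displacement of [125I]-labeled MIP-1α. IC50 values are means of triplicate determinations. Standard errors were normally <15% within an assay. Assay-to-assay variation was within ±2-fold, judged from a standard compound.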

The subject of assay [2] is HeLa. Briefly: Antiviral activities in a cell culture HIV-1 infectivity inhibition assay using HeLa cells plus 50% normal human serum. It is filed as functional.
For assay [3], the system named is HeLa. Briefly: Antiviral activities in a cell culture HIV-1 infectivity inhibition assay using HeLa cells. Format: functional. The conditions noted are these: Homo sapiens.

Molecules are shown by their SMILES.

The IC50 is the concentration that inhibits the measured activity by half. In general, IC90 refers to the concentration at which the effect reaches the 90% level.

Chain of C-C chemokine receptor type 5 (P51681 whole entry): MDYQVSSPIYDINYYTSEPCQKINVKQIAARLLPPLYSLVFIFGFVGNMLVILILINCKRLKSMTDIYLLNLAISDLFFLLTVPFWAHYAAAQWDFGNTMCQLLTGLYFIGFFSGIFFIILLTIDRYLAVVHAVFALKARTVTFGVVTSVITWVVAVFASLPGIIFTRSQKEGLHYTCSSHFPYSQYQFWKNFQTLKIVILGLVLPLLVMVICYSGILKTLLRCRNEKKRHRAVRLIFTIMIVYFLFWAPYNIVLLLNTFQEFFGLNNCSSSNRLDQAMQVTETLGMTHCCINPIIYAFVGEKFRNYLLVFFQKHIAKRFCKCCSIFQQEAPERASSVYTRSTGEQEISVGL

In the case of `CC[C@H](C)[C@H](C(=O)O)N1C[C@H](CN2CCC(c3cc(Cc4ccc(C)cc4)nn3CC)CC2)[C@@H](c2cccc(F)c2)C1`, the IC50 in assay [1] is 0.3 nM. In addition, the IC90 with HeLa [2] was 11 nM; in the assay on HeLa [3], under 0.14 nM.
In the same order, the values of `CCCOc1ccc(Cc2cc(C3CCN(C[C@H]4CN([C@@H](C(=O)O)[C@@H](C)CC)C[C@@H]4c4cccc(F)c4)CC3)n(CC)n2)cc1` are 1.1 nM, 100 nM and under 0.14 nM.
For `CC[C@H](C)[C@H](C(=O)O)N1C[C@H](CN2CCC(c3cc(Cc4cccc5ccccc45)nn3CC)CC2)[C@@H](c2cccc(F)c2)C1` the same measures were 0.4 nM, 11 nM and under 0.14 nM.
For the compound `CCn1nc(Cc2ccc(C)cc2)cc1C1CCN(C[C@H]2CN([C@@H](C(=O)O)C(C)(C)C)C[C@@H]2c2cccc(F)c2)CC1`, the IC50 in assay [1] came to 0.6 nM. For the same compound, the IC90 with HeLa [2] is 33 nM; with HeLa [3] it was under 0.14 nM.
Regarding `CC[C@@H](C)[C@H](C(=O)O)N1C[C@H](CN2CCC(c3cc(Cc4ccc(-c5ccccc5)cc4)nn3CC)CC2)[C@@H](c2cccc(F)c2)C1`, the IC50 in assay [1] amounted to 0.5 nM. Further, the IC90 in the assay with HeLa [2] came to 300 nM; with HeLa [3], 1.2 nM.
Take `CCn1nc(Cc2ccc(OC(F)F)cc2)cc1C1CCN(C[C@H]2CN([C@@H](C(=O)O)C(C)C)C[C@@H]2c2cccc(F)c2)CC1`: in assay [1], the IC50 came out at 0.5 nM. Also, the IC90 with HeLa [2] was 100 nM; with HeLa [3], under 0.14 nM.
In the same order, the values of `CCn1nc(Cc2cccnc2)cc1C1CCN(C[C@H]2CN([C@@H](C(=O)O)C3CCCCC3)C[C@@H]2c2cccc(F)c2)CC1` are 3.9 nM, 33 nM and 0.4 nM.
`CCn1nc(Cc2ccc(OC3CC3)cc2)cc1C1CCN(C[C@H]2CN([C@@H](C(=O)O)C(C)(C)C)C[C@@H]2c2cccc(F)c2)CC1`: the IC50 in assay [1] worked out at 0.4 nM. The IC90 in the assay with HeLa [2] was 33 nM; in the assay on HeLa [3], under 0.14 nM.
In the case of `CC[C@H](C)[C@H](C(=O)O)N1C[C@H](CN2CCC(c3cc(Cc4ccc5ccccc5c4)nn3CC)CC2)[C@@H](c2cccc(F)c2)C1`, the IC50 in assay [1] is 0.3 nM. The figures for the IC90 in the assay with HeLa [2] and in the assay on HeLa [3] were 300 nM and under 0.14 nM, respectively.
In the same order, the values of `CCn1nc(Cc2cc(C(F)(F)F)cc(C(F)(F)F)c2)cc1C1CCN(C[C@H]2CN([C@@H](C(=O)O)C(C)(C)C)C[C@@H]2c2cccc(F)c2)CC1` are 2.3 nM, over 300 nM and 11 nM.
For `CCn1nc(Cc2ccc3c(c2)OCO3)cc1C1CCN(C[C@H]2CN([C@@H](C(=O)O)C(C)(C)C)C[C@@H]2c2cccc(F)c2)CC1` the same measures were 0.7 nM, 33 nM and under 0.14 nM.
Consider `CC[C@H](C)[C@H](C(=O)O)N1C[C@H](CN2CCC(c3cc(Cc4ccc(S(=O)(=O)c5ccccc5)cc4)nn3CC)CC2)[C@@H](c2cccc(F)c2)C1`, for which the IC50 in assay [1] stood at 0.6 nM. Further, the IC90 in the assay with HeLa [2] is 11 nM; with HeLa [3], under 0.14 nM.
In the same order, the values of `CCOc1cccc(Cc2cc(C3CCN(C[C@H]4CN([C@@H](C(=O)O)[C@@H](C)CC)C[C@@H]4c4cccc(F)c4)CC3)n(CC)n2)c1` are 0.9 nM, 100 nM and under 0.14 nM.
As to `CCn1nc(Cc2cccc(OC)c2)cc1C1CCN(C[C@H]2CN([C@@H](C(=O)O)C(C)(C)C)C[C@@H]2c2cccc(F)c2)CC1`, the IC50 in assay [1] stood at 0.7 nM. The concentration for an effect of 90% (IC90) is 33 nM with HeLa [2] and under 0.14 nM in the assay on HeLa [3].
In the same order, the values of `CCn1nc(Cc2ccc(OC(F)(F)F)cc2)cc1C1CCN(C[C@H]2CN([C@@H](C(=O)O)C(C)(C)C)C[C@@H]2c2cccc(F)c2)CC1` are 0.6 nM, 100 nM and 1.2 nM.
`CC[C@H](C)[C@H](C(=O)O)N1C[C@H](CN2CCC(c3cc(Cc4ccc(OC(C)C)cc4)nn3CC)CC2)[C@@H](c2cccc(F)c2)C1`: the IC50 in assay [1] was determined as 0.8 nM. The IC90 in the assay on HeLa [2] was 33 nM; in the assay on HeLa [3] it was under 0.14 nM.
In the same order, the values of `CC[C@@H](C)[C@H](C(=O)O)N1C[C@H](CN2CCC(c3cc(Cc4ccc(OC)c(OC)c4)nn3CC)CC2)[C@@H](c2cccc(F)c2)C1` are 2.6 nM, 33 nM and 0.4 nM.
Consider `CCn1nc(Cc2ccc(F)c(F)c2)cc1C1CCN(C[C@H]2CN([C@@H](C(=O)O)C(C)C)C[C@@H]2c2cccc(F)c2)CC1`, for which the IC50 in assay [1] turned out to be 1.1 nM. Besides, the IC90 in the assay with HeLa [2] worked out at 300 nM; in the assay on HeLa [3] it was 3.7 nM.
In the same order, the values of `CCn1nc(Cc2ccc3ccccc3c2)cc1C1CCN(C[C@H]2CN([C@@H](C(=O)O)C(C)(C)C)C[C@@H]2c2cccc(F)c2)CC1` are 0.2 nM, 100 nM and under 0.14 nM.
In the same order, the values of `CC[C@H](C)[C@H](C(=O)O)N1C[C@H](CN2CCC(c3cc(Cc4ccc(OCC(F)(F)F)cc4)nn3CC)CC2)[C@@H](c2cccc(F)c2)C1` are 0.6 nM, 33 nM and 0.4 nM.
For `CCOc1ccc(Cc2cc(C3CCN(C[C@H]4CN([C@@H](C(=O)O)[C@H](C)CC)C[C@@H]4c4cccc(F)c4)CC3)n(CC)n2)cc1F` the same measures were 0.4 nM, 33 nM and under 0.14 nM.
As to `CCn1nc(Cc2ccc(Oc3ccccc3)cc2)cc1C1CCN(C[C@H]2CN([C@@H](C(=O)O)C(C)C)C[C@@H]2c2cccc(F)c2)CC1`, in assay [1], the IC50 came out at 0.6 nM. For the same compound, the IC90 with HeLa [2] is over 300 nM; in the assay on HeLa [3], 11 nM.
As to `CCn1nc(CC2CCCCC2)cc1C1CCN(C[C@H]2CN([C@@H](C(=O)O)C(C)(C)C)C[C@@H]2c2cccc(F)c2)CC1`, in assay [1], the IC50 is 1.1 nM. Moreover, the IC90 with HeLa [2] came out at 300 nM; in the assay on HeLa [3], 3.7 nM.
As to `CCn1nc(Cc2ccc(C(F)(F)F)cc2)cc1C1CCN(C[C@H]2CN([C@@H](C(=O)O)C3CCCCC3)C[C@@H]2c2cccc(F)c2)CC1`, the half-maximal inhibitory concentration (IC50) in assay [1] was determined as 1.5 nM. Moreover, the concentration for an effect of 90% (IC90) was 33 nM in the assay with HeLa [2] and 0.4 nM in the assay with HeLa [3].
For the compound `CC[C@H](C)[C@H](C(=O)O)N1C[C@H](CN2CCC(c3cc(Cc4cccc(OC)c4)nn3CC)CC2)[C@@H](c2cccc(F)c2)C1`, the IC50 in assay [1] amounted to 1.2 nM. The IC90 was 100 nM in the assay on HeLa [2] and under 0.14 nM with HeLa [3].
In the case of `CCn1nc(Cc2ccccc2F)cc1C1CCN(C[C@H]2CN([C@@H](C(=O)O)C3CCCCC3)C[C@@H]2c2cccc(F)c2)CC1`, in assay [1], the IC50 came out at 0.5 nM. Further, the values for the 90% effect concentration (IC90) with HeLa [2] and with HeLa [3] were 33 nM and under 0.14 nM, respectively.
In the same order, the values of `CC[C@@H](C)[C@H](C(=O)O)N1C[C@H](CN2CCC(c3cc(Cc4ccc(S(=O)(=O)c5ccccc5)cc4)nn3CC)CC2)[C@@H](c2cccc(F)c2)C1` are 1.1 nM, 33 nM and 0.4 nM.
For `CCn1nc(Cc2ccccc2F)cc1C1CCN(C[C@H]2CN([C@@H](C(=O)O)C(C)C)C[C@@H]2c2cccc(F)c2)CC1` the same measures were 2.2 nM, over 300 nM and 11 nM.
As for `CC[C@@H](C)[C@H](C(=O)O)N1C[C@H](CN2CCC(c3cc(Cc4cc(C(F)(F)F)cc(C(F)(F)F)c4)nn3CC)CC2)[C@@H](c2cccc(F)c2)C1`, the IC50 in assay [1] amounted to 1.6 nM. The IC90 with HeLa [2] is over 300 nM; in the assay with HeLa [3] it was 33 nM.
In the same order, the values of `CCn1nc(Cc2ccc(Cl)cc2)cc1C1CCN(C[C@H]2CN([C@@H](C(=O)O)C(C)C)C[C@@H]2c2cccc(F)c2)CC1` are 1.3 nM, 300 nM and 3.7 nM.
For `CCn1nc(Cc2ccc(C#N)cc2)cc1C1CCN(C[C@H]2CN([C@@H](C(=O)O)C(C)C)C[C@@H]2c2cccc(F)c2)CC1` the same measures were 3.1 nM, 100 nM and 1.2 nM.
In the same order, the values of `CC[C@@H](C)[C@H](C(=O)O)N1C[C@H](CN2CCC(c3cc(Cc4ccc(OC5CC5)cc4)nn3CC)CC2)[C@@H](c2cccc(F)c2)C1` are 0.3 nM, 33 nM and under 0.14 nM.
Turning to `CCn1nc(Cc2ccc(S(C)(=O)=O)cc2)cc1C1CCN(C[C@H]2CN([C@@H](C(=O)O)C3CCCCC3)C[C@@H]2c2cccc(F)c2)CC1`, the IC50 in assay [1] is 2.3 nM. Also, the values for the IC90 in the assay on HeLa [2] and with HeLa [3] were 11 nM and 0.4 nM, respectively.
For `CCOc1ccc(Cc2cc(C3CCN(C[C@H]4CN([C@@H](C(=O)O)C(C)C)C[C@@H]4c4cccc(F)c4)CC3)n(CC)n2)cc1` the same measures were 1 nM, 300 nM and 0.4 nM.
For `CCOc1ccc(Cc2cc(C3CCN(C[C@H]4CN([C@@H](C(=O)O)C5CCCCC5)C[C@@H]4c4cccc(F)c4)CC3)n(CC)n2)cc1` the same measures were 1 nM, 33 nM and under 0.14 nM.
For the compound `CCn1nc(Cc2ccc(O)cc2)cc1C1CCN(C[C@H]2CN([C@@H](C(=O)O)C(C)C)C[C@@H]2c2cccc(F)c2)CC1`, the IC50 in assay [1] came out at 0.6 nM. The IC90 amounted to 33 nM in the assay on HeLa [2] and 1.2 nM in the assay on HeLa [3].
In the same order, the values of `CCn1nc(Cc2cc(F)cc(F)c2)cc1C1CCN(C[C@H]2CN([C@@H](C(=O)O)C(C)C)C[C@@H]2c2cccc(F)c2)CC1` are 2.6 nM, 300 nM and 11 nM.
On to `CC[C@@H](C)[C@H](C(=O)O)N1C[C@H](CN2CCC(c3cc(Cc4ccc(O)cc4)nn3CC)CC2)[C@@H](c2cccc(F)c2)C1`, for which, in assay [1], the 50% inhibitory concentration (IC50) was 0.6 nM. For the same compound, the values for the IC90 with HeLa [2] and in the assay with HeLa [3] were 11 nM and under 0.14 nM, respectively.
For `CC[C@@H](C)[C@H](C(=O)O)N1C[C@H](CN2CCC(c3cc(Cc4ccc(OCc5ccccc5)cc4)nn3CC)CC2)[C@@H](c2cccc(F)c2)C1` the same measures were 0.5 nM, 100 nM and 3.7 nM.
